High-throughput results from PubChem.
This is one part of a sample in which hits are shown more often than they occur.
Phagocytosis inh: blocks phagocytosis by macrophages; AID 1029; actives 0.07% (n = 110,000); inhibition, % at 5 µM; J774A.1 macrophage IgG-bead phagocytosis, imaging;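 active = inhibition above the mean of the plate negative controls plus 5 SD, cut at about 13% in these data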;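 note: phagocytic index as fraction of beads internalized from green versus red external bead signal; plate controls were DMSO negative control for no effect and cytochalasin-D positive control for full effect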
H69AR inhibit: blocks growth of human H69AR lung tumor cells | actives 6% (n = 85,000) | H69AR lung tumor viability, ATP luminescence, 72 h; stronger effect = lower value | viability, % at 10 µM | AID 598;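 active = viability at or below 40%; inactive = viability above 40%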;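 note: multidrug resistant small cell line overexpressing MRP-1 efflux transporter; 100% = mean luminescence of untreated control wells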
Fibroblast inh: blocks proliferation of human lung fibroblasts | LL 47 human lung fibroblast viability, ATP luminescence; stronger effect = lower value | viability, % at 10 µM | actives 1.1% (n = 85,000);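 active = viability at or below 50% in the single dose screen; inactive = viability above 50%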;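 note: compound exposure lasted 72 h before the ATP readout; 100% = median luminescence of untreated cell-only wells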
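Times – overnight cell rest, 72 h compound treatment at 37 °C · Test system – human lung fibroblast line LL 47, low passage · Amount – 1,150 cells in each well · Controls – cell-only wells, no compound · Doses – 0.1% DMSO in all compound wells · Measured by – CellTiter-Glo luminescence · Buffer or medium – IMEM plus 15% FBS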
HUVEC prolif 384: blocks proliferation of human endothelial cells. HUVEC proliferation, CellTiter-Glo luminescence, 72 h; stronger effect = lower value. viability, % at 10 µM (by protocol). actives 1.1% (n = 86,000). AID 648;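 active = viability at or below 30%; inactive = viability above 30%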;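 note: 100% = median luminescence of DMSO-only cell control wells on each plate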
HCT116 PTEN-null: PTEN-deleted cell growth suppression | HCT116 PTEN-null viability, CellTiter-Glo, 60 h; stronger effect = lower value | viability, % at 10 µM | actives 1.2% (n = 140,000) | AID 827;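 active = viability at or below a set limit, 4 SD under the median of all tested compounds, cut at about 3.7% in these data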;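 note: PTEN knockout HCT116 line with beta catenin targeted HCT116 as companion control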
bCat KO growth: beta-catenin-lacking colon tumor cell growth suppression; HCT116 beta-catenin knockout viability, CellTiter-Glo, 60 h; stronger effect = lower value; viability, % at 10 µM; actives 1.5% (n = 140,000); AID 818;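 active = viability at or under a set limit, the compound median less 4 SD, cut at about 6% in these data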;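 note: 0% = Hyamine 1622 control at 20 µM and 100% = untreated cell control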
* = called active by the depositor; . = not tested or not shown.

SMILES | Phagocytosis inh | H69AR inhibit | Fibroblast inh | HUVEC prolif 384 | HCT116 PTEN-null | bCat KO growth
Cc1nn(-c2ccccc2)c(C)c1C(=O)OCC(=O)NC12CC3CC(CC(C3)C1)C2 | . | 29* | 99 | 91 | 71 | 60
COc1ccc(NC(=O)Nc2cccc([N+](=O)[O-])c2)cc1Cl | -2 | . | . | . | 4 | 5.0*
O=C(NC1=C(Nc2ccc(Cl)cc2)C(=O)c2ccccc2C1=O)c1ccccc1 | -9 | . | . | . | 49 | 34
Cc1ccc2nc(-c3ccccn3)cc(C(=O)N3CCN(c4ncccn4)CC3)c2c1 | -2 | 57 | 106 | 80 | 75 | 79
Cc1ccc(S(=O)(=O)N(C)C)cc1NC(=O)c1cncc(Br)c1 | -7 | . | . | . | 30 | 27
CC1=C/C(=C\c2ccc3c(c2)OCO3)C(=O)S1 | -2 | 68 | 105 | 82 | 88 | 99
Cc1oc(-c2ccc(Cl)cc2)nc1CN1CCC(C(=O)N2CCN(c3ccccn3)CC2)CC1 | . | 66 | 93 | 56 | . | .
O=C(NC(=S)N1CCOCC1)c1ccc([N+](=O)[O-])cc1 | -4 | . | . | . | 94 | 94
Cc1ccsc1/C=C/C1=Cc2c(sc(NC(=O)CSc3n[nH]c(N)n3)c2C#N)C(C)(C)C1 | 0 | 1.7* | 89 | 15* | 74 | 75
Nc1nc(Nc2ccc(Cl)cc2)nc2ccccc12 | 0 | 21* | 81 | 56 | 22 | 17
COC(=O)c1cc(NS(=O)(=O)c2ccc(NCc3cccnc3)c([N+](=O)[O-])c2)cc(C(=O)OC)c1 | -3 | . | . | . | 102 | 101
Cc1c(Cl)cccc1Nc1nc(N)nc(CN2CCc3ccccc3C2)n1 | 0 | 15* | 87 | 89 | 53 | 64
Cc1ccc2nc(NCc3ccccc3)[nH]c2c1 | 1 | 22* | 53 | 43 | 21 | 19
CC(C)=CCCC(C)CN1CCC(O)CC1 (centres undefined) | 1 | 85 | 96 | 81 | 91 | 94
O=C1CC(NCc2ccncc2)C(=O)N1c1ccc(Cl)cc1 (centres undefined) | 1 | 96 | 93 | 92 | 90 | 91
COc1cccc2c1C(=O)C=C(C)C2=O | -5 | . | . | . | 2.9* | 1.8*
CCN(CC)S(=O)(=O)c1ccc2c(c1)nc(CCC(=O)Nc1ccc3c(c1)OCO3)n2CC | -2 | . | . | . | 83 | 89
COc1ccc2[nH]c(C)c(CCNC(=S)Nc3cc(C)ccc3C)c2c1 | . | . | . | . | 84 | 86
O=C(Nc1ccc2c(c1)OCCO2)C1CCCN(S(=O)(=O)c2cccnc2)C1 (centres undefined) | 0 | 88 | 95 | 96 | 94 | 91
Cc1noc(C)c1C(=O)NCCCN1CCCC1=O | . | 101 | 95 | 97 | 97 | 97
CCCCSc1nnc(CNC(=O)C23CC4CC(CC(C4)C2)C3)n1Cc1ccccc1 | -3 | . | . | . | 96 | 94
Cc1ccc(S(=O)(=O)N[C@H](C(=O)OCC(=O)N2N=C(c3ccc(Cl)cc3)CC2c2ccco2)C(C)C)cc1 (some centres undefined) | -14 | . | . | . | 43 | 49
Nc1ncnc(Sc2ccc(Cl)cc2)c1[N+](=O)[O-] | -3 | . | . | . | 31 | 36
N#Cc1cc2c(nc1SCC(=O)Nc1sc3c(c1C#N)CCC3)CCCCCC2 | -1 | 11* | 75 | 77 | 52 | 50
CCOc1ccc(NC(=NCc2ccc3c(c2)OCO3)SC2CC(=O)N(c3ccc(OCC)cc3)C2=O)cc1 (centres undefined) | . | 101 | 43* | 26* | 8 | 2.2*
SMILES | Phagocytosis inh | H69AR inhibit | Fibroblast inh | HUVEC prolif 384 | HCT116 PTEN-null | bCat KO growth
CC1(C)CC(NC(=O)c2ccc3c(c2)OCO3)CC(C)(C)N1 | 0 | 96 | 99 | 99 | 78 | 82
CC12C(=O)N(Cc3ccco3)C(=O)C1C1c3ccccc3C2c2ccccc21 (centres undefined) | 1 | 103 | 95 | 97 | 93 | 96
CN(C)S(=O)(=O)c1cccc(N=C2NN=C(c3ccccc3)CS2)c1 | -8 | . | . | . | 3.8* | 5.2*
Cc1[nH]nc2c1C(C1CC=CCC1)C(C#N)=C(N)O2 (centres undefined) | -2 | 48 | 87 | 75 | 13 | 9
O=c1c(Cl)nc2cc(Cl)ccc2n1CCNc1ncc(C(F)(F)F)cc1Cl | . | . | . | . | 1.2* | 1.4*
Cc1cc(C)n(-c2nc(Nc3ccccc3C(F)(F)F)nc(-n3nc(C)cc3C)n2)n1 | . | 8.1* | 27* | 15* | 3.5* | 2.9*
Cn1c(=O)c2c(nc(Sc3n[nH]c(N)n3)n2Cc2ccccc2Cl)n(C)c1=O | 0 | 86 | 104 | 109 | 100 | 96
O=C(/C=C/c1ccccc1F)c1ccoc1 | -2 | . | . | . | 8 | 5.3*
CCCCOCCCNS(=O)(=O)c1ccccc1 | -1 | 99 | 98 | 88 | 102 | 100
CCn1ncc(NC(=O)Nc2cccc(C(F)(F)F)c2)c1C(N)=O | -2 | 93 | 97 | 87 | 110 | 103
CCC(C)(C)n1nnnc1CN1CCC(c2nc3ccc(C)cc3[nH]2)CC1 | 0 | 12* | 84 | 63 | 38 | 20
CC(=O)NC(Cc1c[nH]c2ccccc12)C(=O)OCC(=O)Nc1ccc2c(c1)OCO2 (centres undefined) | 0 | 13* | 93 | 83 | 86 | 83
CCn1cc([N+](=O)[O-])c(C(=O)Nc2nc(-c3ccc(C)c(C)c3)c(C)s2)n1 | 1 | . | . | . | 70 | 88
O=C(CCN1CCC(c2ccccc2)C1)c1ccccc1 (centres undefined) | . | . | . | . | 96 | 87
CCOC(=O)c1c(N)sc2c(OC)c(Br)ccc12 | 2 | 78 | 96 | 27* | 83 | 98
CCOC(=O)Cn1c(-c2ccccc2)nc2ccccc2c1=O | -2 | . | . | . | 78 | 84
CCOC(=O)c1c(C)[nH]c(C)c1C(=O)CSc1nnc(-c2ccc(OC(F)F)cc2)o1 | 2 | 96 | 100 | 58 | 81 | 85
Cn1c(-c2ccc(C=O)s2)nc2c3ccccc3c3ccccc3c21 | 1 | 18* | 89 | 60 | 7 | 25
COc1ccc(Nc2nc(N3CCCCC3)c3ccccc3n2)cc1 | . | . | . | . | 10 | 10
CCN(c1ccc(NC(=O)COC(=O)CCC(=O)c2ccc(F)cc2)cc1)C(C)C | -1 | . | . | . | 97 | 94
COc1ccc(Cl)cc1NC(=O)C1CSC(c2ccncc2)=N1 (centres undefined) | . | 30* | 78 | 84 | 73 | 69
Cc1nc(-c2ccccc2)cc(N2CCCC2)n1 | -3 | . | . | . | 99 | 101
Cc1ccc(-c2cc(-c3ccc(C)o3)nc(N)c2C#N)cc1 | 1 | 37* | 96 | 80 | 73 | 64
Cc1c(NC(=O)C(C)OC(=O)c2c3c(nc4ccccc24)CCC3)c(=O)n(-c2ccccc2)n1C (centres undefined) | -12 | . | . | . | 95 | 93
CCOc1cc(/C=N/N=C(/N)c2nonc2N)cc(Br)c1OCc1ccc(Cl)cc1 | 0 | 18* | 29* | 22* | 108 | 100
CC(=O)Nc1ccc(S(=O)(=O)N2CCN(c3cccc(C)c3C)CC2)cc1 | 0 | 37* | 93 | 59 | 35 | 27
CCC(OCC(O)CN1CCN(CCN2C(=O)c3cccc4cccc(c34)C2=O)CC1)c1ccccc1 (centres undefined) | . | . | . | . | 9 | 5.9*
COc1cccc2cc(C(N)=O)/c(=N/NC(=O)COc3ccc(Cl)cc3)oc12 | -11 | . | . | . | 52 | 43
Cc1ccc(C)n1-c1ccc(NC(=O)c2ccccc2)cc1 | . | . | . | . | 19 | 18
